{"source": "paper PMC5598417", "about": "(Toxicology Reports, 2014)", "key": {"MA-10 cells [1]": {"tested_on": "MA-10 cells", "assay": "Basal testosterone secretion by MA-10 Leydig cells", "assay_type": "cell-based, murine", "settings": "for T secretion, concentration curves without LH: SU10603 0.05-1 μM, FLUS or TEBU 0.3-10 μM, Supplementary Fig. 1; for T secretion, concentration curves without LH / decrease of basal T secretion compared with vehicle-treated control cells: 48 h; for decrease of basal T secretion compared with vehicle-treated control cells: 10 μM; for T secretion by MA-10 cells compared with vehicle-control: basal T secretion, conazole 10 μM"}, "MA-10 cells [2]": {"tested_on": "MA-10 cells", "assay": "LH-induced testosterone secretion by MA-10 Leydig cells", "assay_type": "cell-based, murine", "settings": "read-out: IC50 of T secretion inhibition in combination with LH; LH 10 ng/mL; 48-h exposure"}, "MA-10 cells [3]": {"tested_on": "MA-10 cells", "assay": "Reactive oxygen species assay", "assay_type": "cell-based, murine", "settings": "for ROS formation compared with vehicle-treated control cells: 100 μM, 48-h exposure", "how_it_was_run": "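MA-10 cells seeded at 7.5 × 10^4 cells/well in gelatin-coated plates 24 h beforehand, loaded with H2-DCFDA (10 μM, 2 h, 37 °C), then washed twice in warm PBS. Exposure to 0.01–100 μM in serum-free, phenol red-free DMEM/F-12 (≤0.1% DMSO) for up to 48 h. Fluorescence read at 485/530 nm at 0, 1, 24 and 48 h and expressed as % of time-matched control. Positive controls were H2O2 20 mM (1 h) and rotenone 100 μM (24/48 h). Three independent experiments, quadruplicates.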"}, "MA-10 cells [4]": {"tested_on": "MA-10 cells", "assay": "Expression of steroidogenic genes in MA-10 cells", "assay_type": "cell-based, murine", "settings": "6-h exposure; conazole 10 μM"}, "MA-10 cells [5]": {"tested_on": "MA-10 cells", "assay": "Expression of cholesterol biosynthesis genes in MA-10 cells", "assay_type": "cell-based, murine", "settings": "6-h exposure; cAMP 100 μM, conazole 10 μM"}, "[6]": {"settings": "cited from earlier work"}, "androgen receptor (AR)": {"molecular_target": "T1, androgen receptor (AR) (Homo sapiens, UniProt P10275)", "T1 sequence (P10275 1-920)": "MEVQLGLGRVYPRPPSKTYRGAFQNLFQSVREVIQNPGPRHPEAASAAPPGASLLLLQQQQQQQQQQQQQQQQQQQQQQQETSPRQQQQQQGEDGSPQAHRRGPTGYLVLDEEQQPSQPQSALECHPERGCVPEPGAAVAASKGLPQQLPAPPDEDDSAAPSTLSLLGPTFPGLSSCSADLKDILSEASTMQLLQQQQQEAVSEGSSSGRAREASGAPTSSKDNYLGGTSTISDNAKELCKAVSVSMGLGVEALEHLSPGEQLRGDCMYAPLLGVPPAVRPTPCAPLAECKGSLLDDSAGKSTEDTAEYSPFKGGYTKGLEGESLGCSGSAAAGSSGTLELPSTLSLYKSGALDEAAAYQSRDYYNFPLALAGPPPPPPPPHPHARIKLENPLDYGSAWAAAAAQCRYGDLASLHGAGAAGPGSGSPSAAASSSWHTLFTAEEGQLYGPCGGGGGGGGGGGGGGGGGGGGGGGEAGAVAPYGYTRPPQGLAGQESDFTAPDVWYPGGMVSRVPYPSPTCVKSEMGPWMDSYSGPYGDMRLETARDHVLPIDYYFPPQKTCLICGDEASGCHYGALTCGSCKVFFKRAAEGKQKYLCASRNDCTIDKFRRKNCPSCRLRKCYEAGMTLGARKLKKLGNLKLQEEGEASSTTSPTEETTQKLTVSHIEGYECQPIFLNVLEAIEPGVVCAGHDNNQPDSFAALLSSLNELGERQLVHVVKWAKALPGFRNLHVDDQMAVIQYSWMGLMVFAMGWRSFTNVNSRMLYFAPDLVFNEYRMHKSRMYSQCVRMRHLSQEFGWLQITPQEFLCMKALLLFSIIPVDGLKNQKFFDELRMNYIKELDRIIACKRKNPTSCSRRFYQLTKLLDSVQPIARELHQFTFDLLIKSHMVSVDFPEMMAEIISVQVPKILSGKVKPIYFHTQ", "assay_type": "cell-based", "settings": "BMR25%FLUT/BMR25%FLUT conazole"}, "[7]": {"settings": "humans; cited from earlier work"}}, "data": [{"smiles": "O=C1c2cc(Cl)ccc2CCC1c1cccnc1", "note": "(centres unmarked) [SU10603, reference compound]", "values": [{"measurement": "decrease of T secretion compared to vehicle-treated cells", "setting": "MA-10 cells [1]; SU10603 1 μM, 48-h exposure", "result": 82, "unit": "%"}, {"measurement": "T secretion, concentration curves without LH", "setting": "MA-10 cells [1]", "result": "concentration-dependently inhibited T secretion"}, {"measurement": "IC50", "setting": "MA-10 cells [2]", "result": 500, "unit": "nM"}]}, {"smiles": "CCCC(Cn1cncn1)c1ccc(Cl)cc1Cl", "note": "(centres unmarked) [PEN, Penconazole]", "values": [{"measurement": "ROS formation compared with vehicle-treated control cells", "setting": "MA-10 cells [3]", "result": "did not significantly change"}]}, {"smiles": "CCCCC(C#N)(Cn1cncn1)c1ccc(Cl)cc1", "note": "(centres unmarked) [MYC, Myclobutanil]", "values": [{"measurement": "ROS formation compared with vehicle-treated control cells", "setting": "MA-10 cells [3]", "result": "did not significantly change"}]}, {"smiles": "CC(C)(C)C(O)(CCc1ccc(Cl)cc1)Cn1cncn1", "note": "(centres unmarked) [TEBU, Tebuconazole]", "values": [{"measurement": "gene expression of five steroidogenic genes (StAR, Cyp11A1, Cyp17A1, 3β-HSD1, 17β-HSD3)", "setting": "MA-10 cells [4]", "result": "did not significantly affect"}, {"measurement": "decrease of basal T secretion compared with vehicle-treated control cells", "setting": "MA-10 cells [1]", "result": "more than 50%"}, {"measurement": "T secretion, concentration curves without LH", "setting": "MA-10 cells [1]", "result": "concentration-dependently inhibited T secretion"}, {"measurement": "ROS formation compared with vehicle-treated control cells", "setting": "MA-10 cells [3]", "result": 1.4, "unit": "fold"}, {"measurement": "gene expression of Por in comparison with vehicle-treated cells", "setting": "MA-10 cells [5]", "result": 0.8, "unit": "fold"}, {"measurement": "elimination half-life in soil", "setting": "[6]", "result": "approximately 800 days"}]}, {"smiles": "CC(C1CC1)C(O)(Cn1cncn1)c1ccc(Cl)cc1", "note": "(centres unmarked) [CYPRO, Cyproconazole]", "values": [{"measurement": "gene expression of five steroidogenic genes (StAR, Cyp11A1, Cyp17A1, 3β-HSD1, 17β-HSD3)", "setting": "MA-10 cells [4]", "result": "did not significantly affect"}, {"measurement": "ROS formation compared with vehicle-treated control cells", "setting": "MA-10 cells [3]", "result": "did not significantly change"}]}, {"smiles": "CCCCC(O)(Cn1cncn1)c1ccc(Cl)cc1Cl", "note": "(centres unmarked) [HEXA, Hexaconazole]", "values": [{"measurement": "REP (relative effect potency as compared to flutamide)", "setting": "androgen receptor (AR)", "result": 0.26}, {"measurement": "decrease of basal T secretion compared with vehicle-treated control cells", "setting": "MA-10 cells [1]", "result": "more than 50%"}, {"measurement": "T secretion by MA-10 cells compared with vehicle-control", "setting": "MA-10 cells [1]; 48-h exposure", "result": 36, "unit": "%"}, {"measurement": "ROS formation compared with vehicle-treated control cells", "setting": "MA-10 cells [3]", "result": 1.2, "unit": "fold"}]}, {"smiles": "CCCN(CCOc1c(Cl)cc(Cl)cc1Cl)C(=O)n1ccnc1", "note": "[PRO, Prochloraz]", "values": [{"measurement": "gene expression of five steroidogenic genes (StAR, Cyp11A1, Cyp17A1, 3β-HSD1, 17β-HSD3)", "setting": "MA-10 cells [4]", "result": "did not significantly affect"}, {"measurement": "decrease of basal T secretion compared with vehicle-treated control cells", "setting": "MA-10 cells [1]", "result": "more than 50%"}, {"measurement": "T secretion by MA-10 cells compared with vehicle-control", "setting": "MA-10 cells [1]; 48-h exposure", "result": 23, "unit": "%"}, {"measurement": "ROS formation compared with vehicle-treated control cells", "setting": "MA-10 cells [3]", "result": 1.3, "unit": "fold"}, {"measurement": "gene expression of Cyp51 in comparison with vehicle-treated cells", "setting": "MA-10 cells [5]", "result": 1.7, "unit": "fold"}, {"measurement": "gene expression of HMG-CoA red in comparison with vehicle-treated cells", "setting": "MA-10 cells [5]", "result": 1.9, "unit": "fold"}]}, {"smiles": "C[Si](Cn1cncn1)(c1ccc(F)cc1)c1ccc(F)cc1", "note": "[FLUS, Flusilazole]", "values": [{"measurement": "gene expression of five steroidogenic genes (StAR, Cyp11A1, Cyp17A1, 3β-HSD1, 17β-HSD3)", "setting": "MA-10 cells [4]", "result": "did not significantly affect"}, {"measurement": "decrease of basal T secretion compared with vehicle-treated control cells", "setting": "MA-10 cells [1]", "result": "more than 50%"}, {"measurement": "T secretion, concentration curves without LH", "setting": "MA-10 cells [1]", "result": "concentration-dependently inhibited T secretion"}, {"measurement": "ROS formation compared with vehicle-treated control cells", "setting": "MA-10 cells [3]", "result": 1.2, "unit": "fold"}]}, {"smiles": "C=C(C)[C@H]1Cc2c(ccc3c2O[C@@H]2COc4cc(OC)c(OC)cc4[C@@H]2C3=O)O1", "note": "[rotenone, reference compound]", "values": [{"measurement": "ROS production, % of the control", "setting": "MA-10 cells [3]; rotenone 100 μM, 48 h", "result": "158 ± 18", "unit": "%"}]}, {"smiles": "CC(C)(C)C(=O)C(Oc1ccc(Cl)cc1)n1cncn1", "note": "(centres unmarked) [TRIA, Triadimefon]", "values": [{"measurement": "ROS formation compared with vehicle-treated control cells", "setting": "MA-10 cells [3]", "result": "did not significantly change"}]}, {"smiles": "CC1(C)CCC(=Cc2ccc(Cl)cc2)C1(O)Cn1cncn1", "note": "(centres unmarked) [TRIT, Triticonazole]", "values": [{"measurement": "REP (relative effect potency as compared to flutamide)", "setting": "androgen receptor (AR)", "result": 0.25}, {"measurement": "decrease of basal T secretion compared with vehicle-treated control cells", "setting": "MA-10 cells [1]", "result": "more than 50%"}, {"measurement": "T secretion by MA-10 cells compared with vehicle-control", "setting": "MA-10 cells [1]; 48-h exposure", "result": 44, "unit": "%"}, {"measurement": "ROS formation compared with vehicle-treated control cells", "setting": "MA-10 cells [3]", "result": "did not significantly change"}]}, {"smiles": "OC(Cn1cncn1)(Cn1cncn1)c1ccc(F)cc1F", "note": "[FLUC, Fluconazole, reference compound]", "values": [{"measurement": "ROS formation compared with vehicle-treated control cells", "setting": "MA-10 cells [3]", "result": "did not significantly change"}, {"measurement": "Tmax", "setting": "[7]", "result": "approximately 2 h"}]}]}
